HCV core dimer = inhibitors of HCV core protein dimerization, primary screen, biochemical, TR-FRET, high-throughput. 300,000 tested, 0.33% active. inhibition, % at 5 µM. TR-FRET GST/Flag-core106 dimerization, 1536-well. AID 1899, 2009;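 active = inhibition above the mean of all tested compounds plus 3 SD, set per screening campaign, cut at about 45% in these data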
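test system = GST/Flag-tagged HCV core106 proteins | probe or stimulus = Eu donor and XL665 acceptor anti-tag antibodies | times = compound-protein-antibody incubation 4 h at 22.5 °C | signal = TR-FRET, excitation 340 nm, emission 617 and 671 nm | measure = percent inhibition of core106 dimerization signal | controls = wells lacking GST-core106 and wells with excess unlabelled core106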
DAGLB inh = DAGLB lipase inhibitors, primary screen, biochemical, fluorescence, HTS | inhibition, % at 5.17 µM | 340,000 tested, 0.059% active | AID 504411, 2011 | HEK293T DAGLB membrane lysate, EnzChek fluorogenic substrate; in the data active = inhibition above about 34%;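 also: 0% = enzyme with vehicle and 100% = wells lacking enzyme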
NS3 helicase inh = inhibitors of HCV NS3 helicase, primary screen, biochemical, Cy5 molecular beacon fluorescence. 290,000 tested, 0.56% active. inhibition, % at 10.9 µM. NS3 helicase DNA unwinding;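 active = inhibition above the mean of all tested compounds plus 3 SD, set per campaign, cut at about 35% in these data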;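 also: 0% = DMSO wells and 100% = thioflavine S control wells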
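Test system: hepatitis C virus NS3 helicase domain fragment enzyme. Also added: annealed dual-labelled DNA beacon duplex, ATP-started. Timing: 60 min unwinding reaction at 25 °C after ATP addition. Technique: Cy5 fluorescence. Measure: % inhibition of unwinding.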
GPR7 antagonist = GPR7 receptor antagonists, primary screen, cell-based, fluorescence, single concentration. inhibition, % at 4.4 µM. 290,000 tested, 1.1% active. AID 1861, 2009. GPR7-expressing cells, fluorescence antagonist assay. Neuropeptides B/W receptor type 1 (Homo sapiens), P48145; in the data active = inhibition above about 16%, passing the limit was not always enough;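 also: cells stimulated with the agonist NPW; 0% = agonist with vehicle and 100% = vehicle without agonist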
FID counter = compounds displacing fluorescent DNA intercalator, primary screen, artefact control for HCV NS3 helicase inhibitor project, biochemical, FID fluorescence; DNA fluorescent intercalator displacement; inhibition, % at 7.9 µM; 290,000 tested, 0.17% active; in the data active = inhibition above about 37%;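 also: 0% = vehicle and 100% = reference compound; higher means more ethidium bromide displaced from hairpin DNA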
GRK2 aptamer HTS = compounds blocking aptamer binding on GRK2 – biochemical, human GRK2, bead flow cytometry, HTS, primary screen; Beta-adrenergic receptor kinase 1 (Homo sapiens), P25098; FAM-aptamer displacement from GRK2; inhibition of aptamer binding, % at 10 µM; 330,000 tested, 0.59% active;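 active = inhibition of aptamer binding above 40%, roughly 3 SD of noise, on plates passing a quality check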;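 also: median bead fluorescence of bound FAM aptamer so fluorescent compounds give negative values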
GRK2 inh confirm = GRK2 aptamer-displacing inhibitors, retest, confirmation, biochemical, cherry pick 1, bead flow cytometry. shares compounds with GRK2 aptamer HTS. bead-bound GRK2, FAM-aptamer displacement. aptamer displacement, % at 10 µM. 2,000 tested, 4% active;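 active = aptamer displacement above 40%, near three times the noise of non-fluorescent compounds, on plates passing quality checks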;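 also: negative values mostly reflect intrinsic compound fluorescence rather than true enhancement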
FAM quench CP1 = counter-screen for GRK2 aptamer inhibitors: fluorescent aptamer quenchers; shares compounds with GRK2 aptamer HTS; Carboxyfluorescein RNA aptamer on beads, flow cytometry quenching; active compounds read low; fluorescence response (% of DMSO), % at 10 µM; 2,000 tested, under 10 active;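 active = compounds that quench the bead-bound fluorescent RNA probe, cutting fluorescence to under half of the solvent control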;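 also: counterscreen run without GRK2 so only probe quenching by compound is measured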
GRK2 confirm 2 = GRK2 aptamer-displacing inhibitors, hit retest, confirmation, biochemical, cherry pick 2, bead flow cytometry. shares compounds with GRK2 aptamer HTS. bead-bound GRK2, FAM-aptamer displacement. inhibition of aptamer binding, % at 10 µM. 360 tested, under 10 active. AID 504782, 2011;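 active = inhibition of aptamer binding above 40%, about triple the noise seen with nonglowing compounds, on plates passing quality control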;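 also: negative values mostly come from compounds that fluoresce themselves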
FAM quench CP2 = counter-screen for GRK2 binding hits: quenchers of fluorescent RNA aptamer; shares compounds with GRK2 aptamer HTS; carboxyfluorescein RNA aptamer beads, flow cytometry quenching; active compounds read low; fluorescence response vs DMSO, % at 10 µM; 360 tested, under 10 active; AID 588494;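 active = response vs DMSO under 50%, meaning signal dropped by over half, treated as fluorescence quencher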;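 also: labelled aptamer on streptavidin beads without GRK2 as a quench counter-screen; 100% = bead fluorescence of DMSO wells and lower means quenching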
* marks the source's active call; other numbers are inactive results; . = not tested or not shown. Only some compounds are listed: those with a hit (about 2.2% of all), similar ones and a draw of the others.

SMILES	HCV core dimer	DAGLB inh	NS3 helicase inh	GPR7 antagonist	FID counter	GRK2 aptamer HTS	GRK2 inh confirm	FAM quench CP1	others
CC[n+]1ccc(C[n+]2ccccc2)c2ccccc21	-4	0	-3	-9	5	54*	3	95
Cc1cc(C)c2nc(-c3ccccn3)cc(C(=O)Nc3ccc(S(=O)(=O)Nc4cc(C)on4)cc3)c2c1	37	8	23	-7	-14	0	-4	95
Cc1cccc2cc(-c3ccccc3)c(-c3ccccc3)c[n+]12	5	4	-27	12	3	44*	18	62
CC1CCN(c2ccc([N+](=O)[O-])cn2)CC1	-6	0	2	7	4	55*	.	.	GRK2 confirm 2=3;FAM quench CP2=98
Cc1csc(CNc2ncnc3ccc(-c4ccoc4)cc23)c1	.	-1	.	.	.	49*	-2	100
Cc1cc(NC(=O)CN(C)CC(=O)Nc2ccc(Cl)cc2)no1	.	0	.	.	.	2	.	.
COc1ccc(OC)c(-n2c(SC)nnc2-c2c[nH]c3ccccc23)c1	24	3	2	11	-24	100*	-3	99
Cc1ccc(S(=O)(=O)CC(=O)N2CCN(c3ccc([N+](=O)[O-])cc3)CC2)cc1	.	1	.	.	.	4	.	.
COc1ccc(-c2nc(CSCC(=O)NC3CCN(Cc4ccccc4)CC3)c(C)o2)cc1OC	6	-2	-4	-8	14	0	.	.
O=C(c1ccc(F)cc1)N1CCOCC1	-2	-2	-3	-3	-1	50*	0	101
O=C(c1ccccc1C(=O)N1CCN(c2ccccc2F)CC1)N1CCN(c2ccccc2F)CC1	4	-1	-21	1	-43	77*	3	97
O=C(c1cc(-c2ccncc2)nc2ccc(Br)cc12)N1CCN(c2ccccn2)CC1	12	1	1	-9	-6	93*	-5	98
O=C1c2c(O)cccc2C(C2OC(CO)[C@@H](O)[C@H](O)[C@H]2O)c2cc(CO)cc(O)c21 (some centres undefined)	.	1	.	.	.	2	.	.
COc1cccc(OC)c1C(=O)Nc1ccc(N2CCCC2)cc1	25	0	-78	1	-4	100*	3	93
CCOc1ccccc1N(C(=O)Cn1nnnc1-c1ccc(C)o1)C(CC)C(=O)NC(C)(C)C (centres undefined)	4	-4	3	-10	-25	97*	-1	102
CC(NC(=O)CN(C)Cc1cccs1)c1ccccc1 (centres undefined)	-1	-1	7	-10	-10	0	.	.
Cc1c(NC(=O)CSc2nnc(-c3ccncc3)n2C)c(=O)n(-c2ccccc2)n1C	.	0	.	.	.	.	.	.
COc1cccc(C(C(=O)NC2CCCCC2)N(C(=O)c2csnn2)C2CC2)c1 (centres undefined)	1	0	1	2	-32	2	.	.
CN(C(=O)CSc1nnc(-c2ccccc2F)n1N)C1CCCCC1	.	3	.	.	.	0	.	.

Assay outcomes (PubChem BioAssay)
